The values below come from ChEMBL document CHEMBL1128471, “Reversible inhibitors of the gastric (H+/K+)-ATPase. 4. Identification of an inhibitor with an intermediate duration of action” (J Med Chem, 1995).

The target in assay [1] is Potassium-transporting ATPase (Rattus norvegicus) (UniProt P09626+P18598). The assay is described as follows: Inhibition of pentagastrin-stimulated gastric acid secretion at a single dose of 10 umol/kg. The class given is functional. As to conditions: Stomach. In a few lines: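 Anesthetized, lumen-perfused rats were given pentagastrin to stimulate gastric acid secretion, and compounds were given iv. The value is an ED50 (µmol/kg iv) with 95% confidence limits, or percent inhibition ± SEM at a single 10 µmol/kg iv dose.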

Assay [2] concerns the target Potassium-transporting ATPase (Sus scrofa, UniProt P19156). The assay is described as follows: Inhibition of K+ -stimulated gastric ATPase activity was measured using lyophilized gastric vesicles at pH 7. The class given is tissue-based, Stomach. In a few lines: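 K+-stimulated ATPase activity was measured in lyophilized (permeabilized) gastric vesicles at pH 7. The value is an IC50, or percent inhibition at the stated concentration where no IC50 could be determined.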

Sequence of Potassium-transporting ATPase (P18434 whole entry): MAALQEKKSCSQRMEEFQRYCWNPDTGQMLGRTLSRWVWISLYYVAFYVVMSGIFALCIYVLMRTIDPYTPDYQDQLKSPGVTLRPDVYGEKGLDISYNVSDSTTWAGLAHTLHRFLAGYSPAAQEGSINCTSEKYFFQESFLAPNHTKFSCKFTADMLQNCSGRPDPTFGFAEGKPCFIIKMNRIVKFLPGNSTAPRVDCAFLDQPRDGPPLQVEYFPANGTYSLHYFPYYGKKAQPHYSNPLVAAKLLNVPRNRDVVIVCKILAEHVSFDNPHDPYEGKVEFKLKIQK
Sequence of Potassium-transporting ATPase (P19156 whole entry): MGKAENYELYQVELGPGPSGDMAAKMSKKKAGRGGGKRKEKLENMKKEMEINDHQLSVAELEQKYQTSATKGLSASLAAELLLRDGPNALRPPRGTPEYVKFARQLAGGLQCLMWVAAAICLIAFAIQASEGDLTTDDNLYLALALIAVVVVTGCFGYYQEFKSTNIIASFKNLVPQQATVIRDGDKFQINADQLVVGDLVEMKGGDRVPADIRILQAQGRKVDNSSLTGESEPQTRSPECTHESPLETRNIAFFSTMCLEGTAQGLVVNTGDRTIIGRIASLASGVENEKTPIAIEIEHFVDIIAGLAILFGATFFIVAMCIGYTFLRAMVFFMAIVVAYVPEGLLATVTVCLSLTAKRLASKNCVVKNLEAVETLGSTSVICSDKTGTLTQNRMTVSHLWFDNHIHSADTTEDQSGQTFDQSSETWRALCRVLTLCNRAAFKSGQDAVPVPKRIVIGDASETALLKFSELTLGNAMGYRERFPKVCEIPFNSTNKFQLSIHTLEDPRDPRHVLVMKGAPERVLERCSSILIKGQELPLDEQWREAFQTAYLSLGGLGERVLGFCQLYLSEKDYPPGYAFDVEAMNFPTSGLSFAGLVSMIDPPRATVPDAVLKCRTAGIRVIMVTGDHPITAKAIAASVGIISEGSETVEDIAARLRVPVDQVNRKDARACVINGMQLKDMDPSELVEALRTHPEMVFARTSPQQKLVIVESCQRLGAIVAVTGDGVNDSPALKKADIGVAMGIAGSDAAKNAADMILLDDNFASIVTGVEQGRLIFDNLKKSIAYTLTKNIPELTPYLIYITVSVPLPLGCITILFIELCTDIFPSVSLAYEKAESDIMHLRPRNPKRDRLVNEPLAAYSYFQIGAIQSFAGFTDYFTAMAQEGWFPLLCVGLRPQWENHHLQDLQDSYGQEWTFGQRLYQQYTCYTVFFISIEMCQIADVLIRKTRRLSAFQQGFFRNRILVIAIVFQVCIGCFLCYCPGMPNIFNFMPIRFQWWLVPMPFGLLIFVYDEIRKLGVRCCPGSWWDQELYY

Usually inhibition stands for the relative decrease from the control value, in per cent. The low end stands for a response near the control, the high end for a response far below the control. Regarding `CCCC(=O)c1cnc2c(OC)cccc2c1Nc1ccccc1CO`, the inhibition in assay [1] turned out to be 33%. Usually IC50 stands for the point on the concentration scale where inhibition reaches its midpoint. As to `CCCC(=O)c1cnc2c(OC)cccc2c1Nc1ccc(N)cc1C`, the IC50 in assay [2] came to 1500 nM. In addition, the inhibition in assay [1] came to 15%.

As for `CCCC(=O)c1cnc2c(N)cccc2c1Nc1c(C)cccc1C`, the 50% inhibitory concentration (IC50) in assay [2] came to 5800 nM. The same molecule had an inhibition in assay [1] of 57%. Molecule `CCCC(=O)c1cnc2c(NCCc3cnc[nH]3)cccc2c1Nc1ccccc1C` yielded an IC50 in assay [2] of 1400 nM. For `CCCC(=O)c1cnc2c(C(N)=O)cccc2c1Nc1ccccc1C`, the IC50 in assay [2] is 1900 nM. The inhibition in assay [1] was 39%.

`CCCC(=O)c1cnc2c(OCCCN(C)Cc3ccccc3)cccc2c1Nc1ccccc1C` came in with an IC50 in assay [2] of 650 nM. In addition, in assay [1], the inhibition is 39%. For `CCCC(=O)c1cnc2c(OCCN(C)C)cccc2c1Nc1ccccc1C` the same measures were 520 nM and 22%. Consider `CCCC(=O)c1cnc2c(OC)cccc2c1Nc1cc(C)ccc1C`, for which, in assay [2], the IC50 was 2500 nM. Further, the inhibition in assay [1] is 48%.

`Cc1ccccc1Nc1c(C(=O)C(C)C)cnc2c(O)cccc12`: the midpoint of inhibition in assay [2], the IC50, lay at 1200 nM. The inhibition in assay [1] was 48%. On to `CCCC(=O)c1cnc2c(OCCCC(=O)Nc3ccncc3)cccc2c1Nc1ccccc1C`, for which the IC50 in assay [2] was found to be 2600 nM. The molecule also gave an inhibition in assay [1] of 46%.

In assay [2], `CCCC(=O)c1cnc2c(COC(=O)NC)cccc2c1Nc1ccccc1C` had an IC50 of 6600 nM. For the same molecule, in assay [1], the inhibition came out at 49%. For `CCC(=O)c1cnc2c(O)cccc2c1Nc1ccc(F)cc1C` the same measures were 1900 nM and 48%. For `CCCC(=O)c1cnc2ccc(N)cc2c1Nc1c(C)cccc1C` the same measures were 160 nM and 35%.

`CCCC(=O)c1cnc2c(NCCCN3CCOCC3)cccc2c1Nc1ccccc1C`: in assay [2], the IC50 was found to be 2400 nM. Also, in assay [1], the inhibition is 47%.

Turning to `CCCC(=O)c1cnc2c(OC)cccc2c1Nc1cc(CO)ccc1C`, the inhibition in assay [1] is 25%. For the molecule `CCCC(=O)c1cnc2c(OC)cccc2c1Nc1cc(C)cc(C)c1`, in assay [2], the IC50 worked out at 11300 nM. The same molecule returned an inhibition in assay [1] of 39%. For `CCCC(=O)c1cnc2c(OC)cccc2c1Nc1cccc(CO)c1C` the same measures were 6000 nM and 44%. In the same order, the values of `CCCC(=O)c1cnc2c(OCCCN3CCOCC3)cccc2c1Nc1ccccc1C` are 890 nM and 48%. `CCCC(=O)c1cnc2c(C(O)CN(C)C)cccc2c1Nc1ccccc1C` (stereo not given) displayed an inhibition in assay [1] of 11%. On the same count and under the same terms, the same measure for `CCCC(=O)c1cnc2c(OCCCc3c[nH]cn3)cccc2c1Nc1c(C)cccc1C`: 40%.

`CCCC(=O)c1cnc2c(OCCCO)cccc2c1Nc1c(C)cccc1C` returned an IC50 in assay [2] of 1210 nM. Also, in assay [1], the inhibition was 75%. As for `CCCC(=O)c1cnc2ccc(CO)cc2c1Nc1ccccc1C`, in assay [1], the inhibition worked out at 46%. The molecule `CCCC(=O)c1cnc2c(OCCCc3nc4ccccc4[nH]3)cccc2c1Nc1c(C)cccc1C` came in with an IC50 in assay [2] of 1400 nM. Moreover, the inhibition in assay [1] is 50%.

In assay [2], `CCCC(=O)c1cnc2c(Oc3ccnc(Cl)c3)cccc2c1Nc1ccccc1C` registered an IC50 of 6900 nM. For the same molecule, the inhibition in assay [1] came out at 33%. In the same order, the values of `CCCC(=O)c1cnc2c(C3COCO3)cccc2c1Nc1ccccc1C` (stereo not given) are 36000 nM and 31%.

In assay [2], `CCCC(=O)c1cnc2c(OC)cccc2c1Nc1ccccc1O` had an IC50 of 1300 nM. In addition, in assay [1], the inhibition was determined as 41%.

Consider `CCCC(=O)c1cnc2c(OCCCC(=O)OCC)cccc2c1Nc1ccccc1C`, for which the IC50 in assay [2] came out at 1600 nM. The same molecule yielded an inhibition in assay [1] of 52%.

For `CCCC(=O)c1cnc2c(OC)cccc2c1Nc1ccccc1COC`, in assay [1], the inhibition came to 43%.

In the case of `CCCC(=O)c1cnc2c(CO)cccc2c1Nc1ccc(F)cc1C`, the inhibition in assay [1] was determined as 55%.

Take `CCCC(=O)c1cnc2c(C3OC3CO)cccc2c1Nc1ccccc1C` (stereo in doubt; 29a): the inhibition in assay [1] was 56%. As to `CCCC(=O)c1cnc2c(OC)cccc2c1Nc1ccc(OCCCn2ccnc2)cc1C`, in assay [2], the IC50 stood at 34000 nM. In turn, `CCCC(=O)c1cnc2c(OC)cc(O)cc2c1Nc1ccc(F)cc1C` registered an IC50 in assay [2] of 2100 nM. Also, the inhibition in assay [1] was determined as 54%. In the same order, the values of `C=CC(O)c1cccc2c(Nc3ccccc3C)c(C(=O)CCC)cnc12` (stereo not given) are 660 nM and 49%. In turn, `CCCC(=O)c1cnc2c(OCCOCCO)cccc2c1Nc1ccc(F)cc1C` returned an inhibition in assay [1] of 49%.

In the case of `CCCC(=O)c1cnc2c(OC)cccc2c1Nc1ccc(O)cc1`, half-maximal inhibition in assay [2] (IC50) required 670 nM. Moreover, in assay [1], the inhibition turned out to be 39%.

On to `CCC(=O)c1cnc2c(O)cccc2c1Nc1ccccc1C`, for which, in assay [2], the IC50 worked out at 860 nM. In assay [1], the inhibition was found to be 45%. With `CCCC(=O)c1cnc2c(CC(=O)OC)cccc2c1Nc1ccccc1C`, half-maximal inhibition in assay [2] (IC50) was put at 5400 nM. In assay [1], the inhibition stood at 43%. In the same order, the values of `CCCC(=O)c1cnc2c(OC)cccc2c1Nc1ccc(N(C)C)cc1C` are 2320 nM and 20%. In the same order, the values of `CCCC(=O)c1cnc2c(OCCCN(C)CCCc3ccccc3)cccc2c1Nc1ccccc1C` are 740 nM and 52%.

Molecule `CCCC(=O)c1cnc2c(OC)cccc2c1Nc1ccc(OC)cc1OC` displayed an IC50 in assay [2] of 2100 nM. The molecule also returned an inhibition in assay [1] of 53%.

In the case of `CCCC(=O)c1cnc2ccc(O)cc2c1Nc1ccccc1C`, in assay [2], the IC50 came to 240 nM. This molecule also showed an inhibition in assay [1] of 58%. In the same order, the values of `CCCC(=O)c1cnc2c(OCCCC(N)=O)cccc2c1Nc1c(C)cccc1C` are 2200 nM and 72%. `CCCC(=O)c1cnc2c(OC)cccc2c1Nc1c(C)cc2c(c1C)OCO2`: the inhibition in assay [1] came out at 51%. Still for that read-out and setting: the same measure for `CCCC(=O)c1cnc2c(C(O)CN3CCOCC3)cccc2c1Nc1ccccc1C` (stereo not given): 4%. Take `CCCC(=O)c1cnc2c(OCCOCCOCCO)cccc2c1Nc1ccc(F)cc1C`: it took 3600 nM to reach half-maximal inhibition in assay [2] (IC50). The inhibition in assay [1] was found to be 51%. In the same order, the values of `CCCC(=O)c1cnc2c(OCCCC(=O)NC(C)(C)CO)cccc2c1Nc1c(C)cccc1C` are 2800 nM and 61%. `CCCC(=O)c1cnc2c(C(C)=O)cccc2c1Nc1ccc(O)cc1C` had an IC50 in assay [2] of 550 nM. The molecule further came in with an inhibition in assay [1] of 44%. For the molecule `CCCC(=O)c1c(C)nc2ccccc2c1Nc1ccccc1C`, the IC50 in assay [2] came to 34000 nM. In turn, `CCCC(=O)c1cnc2c(NCCO)cccc2c1Nc1ccccc1C` gave an IC50 in assay [2] of 7100 nM. In addition, in assay [1], the inhibition came to 62%. In turn, `CCC(=O)c1cnc2c(OCCCNc3nccs3)cccc2c1Nc1c(C)cccc1C` yielded an IC50 in assay [2] of 1700 nM. The inhibition in assay [1] stood at 48%.

In the case of `CCCC(=O)c1cnc2c(OC)cccc2c1Nc1c(C)cc(O)c(O)c1C`, half-maximal inhibition in assay [2] (IC50) required 2800 nM. The molecule further registered an inhibition in assay [1] of 50%. As for `CCCC(=O)c1cnc2c(OC)cc(O)cc2c1Nc1ccccc1C`, the IC50 in assay [2] was 1300 nM. The inhibition in assay [1] was 63%. As to `CCCC(=O)c1cnc2c(OC)cccc2c1Nc1ccc(NC(C)=O)cc1C`, 12000 nM corresponded to half-maximal inhibition in assay [2] (IC50). `CCCC(=O)c1cnc2ccc(O)cc2c1Nc1ccc(O)cc1C` displayed an IC50 in assay [2] of 71 nM. In assay [1], this molecule returned an inhibition of 51%. For `CCCC(=O)c1cnc2c(O)cccc2c1Nc1ccccc1C` the same measures were 3300 nM and 39%. On to `CCCC(=O)c1cnc2c(OCCCN3CCCCC3)cccc2c1Nc1ccccc1C`, for which, in assay [2], the IC50 amounted to 500 nM. In addition, the inhibition in assay [1] stood at 31%. As to `CCCC(=O)c1cnc2c(N)cccc2c1Nc1ccccc1C`, in assay [2], the IC50 worked out at 6000 nM. Moreover, the inhibition in assay [1] worked out at 59%. In the same order, the values of `CCCC(=O)c1cnc2cc(O)ccc2c1Nc1ccccc1C` are 1200 nM and 56%. `CCCC(=O)c1cnc2c(OCCCN(C)C)cccc2c1Nc1ccc(F)cc1C` displayed an inhibition in assay [1] of 37%.

On to `COCCOc1cccc2c(Nc3ccc(F)cc3C)c(C(=O)C(C)C)cnc12`, for which the IC50 in assay [2] was found to be 1700 nM. In assay [1], the inhibition came out at 57%. In the same order, the values of `CCCC(=O)c1cnc2c(OCCCN3CCCC3)cccc2c1Nc1ccccc1C` are 510 nM and 31%. In assay [2], `CCCC(=O)c1cnc2c(COC(=O)CC)cccc2c1Nc1ccccc1C` came in with an IC50 of 18400 nM.

In the case of `CCCC(=O)c1cnc2c(CC(=O)O)cccc2c1Nc1ccccc1C`, 7200 nM corresponded to half-maximal inhibition in assay [2] (IC50). Also, the inhibition in assay [1] was determined as 24%. For `CCCC(=O)c1cnc2c(C(C)=O)cccc2c1Nc1ccccc1C` the same measures were 1500 nM and 37%.

As for `CCCC(=O)c1cnc2c(NCCc3c[nH]cn3)cccc2c1Nc1ccccc1C`, the inhibition in assay [1] stood at 31%. As to `CCCC(=O)c1cnc2c(C3OC3CO)cccc2c1Nc1ccccc1C` (stereo in doubt; 29b) [listing 1 of 2 here], the inhibition in assay [1] was 52%.

In turn, `CCCC(=O)c1cnc2c(OCCCc3cnc[nH]3)cccc2c1Nc1c(C)cccc1C` gave an IC50 in assay [2] of 600 nM. With `CCCC(=O)c1cnc2c(OC)cccc2c1Nc1ccc(C)cc1C`, the IC50 in assay [2] is 4300 nM. In assay [1], this molecule showed an inhibition of 59%. In the same order, the values of `CCCC(=O)c1cnc2c(OCCO)cccc2c1Nc1ccc(O)cc1C` are 210 nM and 70%. `CCCC(=O)c1cnc2ccc(OC)cc2c1Nc1ccccc1C` showed an IC50 in assay [2] of 7000 nM. The same molecule showed an inhibition in assay [1] of 59%.

In assay [2], `CCCC(=O)c1cnc2c(C3OC3CO)cccc2c1Nc1ccccc1C` (stereo in doubt; 29b) [listing 2 of 2 here] showed an IC50 of 3100 nM. `Cc1cc(F)ccc1Nc1c(C(=O)C(C)C)cnc2c(O)cccc12` yielded an IC50 in assay [2] of 2700 nM. For the same molecule, the inhibition in assay [1] was determined as 20%.

In assay [2], `CCCC(=O)c1cnc2c(OC)cccc2c1Nc1ccc(NS(C)(=O)=O)cc1C` came in with an IC50 of 45000 nM. Take `CCCC(=O)c1cnc2c(C)cccc2c1Nc1ccccc1Cl`: inhibition in assay [2] was half-maximal at 6300 nM (IC50).
